EP2 antag = EP2 receptor (human) inhibition; hit rate 0.52% among 260,000; P43116; C6 glioma cells expressing human EP2, cAMP TR-FRET; cells stimulated with saturating PGE2; inhibition, % at 25 µM; AID 1422;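 active = percent inhibition above 40 after rounding to a whole number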;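 note: rat C6 glioma host cells with rolipram phosphodiesterase inhibitor present; the protocol text gives 20 µM as final concentration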
Target sequence (P43116 whole entry, looked up): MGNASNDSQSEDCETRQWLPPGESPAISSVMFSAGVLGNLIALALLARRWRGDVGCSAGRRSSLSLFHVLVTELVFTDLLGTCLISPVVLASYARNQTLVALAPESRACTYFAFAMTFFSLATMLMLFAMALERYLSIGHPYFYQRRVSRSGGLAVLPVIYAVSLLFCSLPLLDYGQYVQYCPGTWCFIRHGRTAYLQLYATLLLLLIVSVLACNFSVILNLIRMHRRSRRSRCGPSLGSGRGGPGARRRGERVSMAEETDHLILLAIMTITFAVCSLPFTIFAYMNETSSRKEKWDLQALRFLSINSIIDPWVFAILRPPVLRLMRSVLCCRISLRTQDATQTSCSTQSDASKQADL
NPY Y2 blocker = blocks the human neuropeptide Y Y2 receptor; P49146; NPY-Y2 expressing cells, antagonist mode; inhibition, % at 2.7 µM; hit rate 0.99% among 140,000; AID 793; in the data active = inhibition above about 17%
NPY2 pot ag = human NPY-Y2 potentiation or agonism, primary screen; P49146; cells expressing NPY-Y2, potentiator/agonist read-out; activation, % at 3.6 µM; hit rate 0.45% among 220,000; AID 1359; in the data active = activation above about 27%;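 note: cells stimulated with NPY near EC25 plus isoproterenol at EC100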
NPY-Y1 antag = NPY-Y1 (human) receptor antagonism | P25929 | HEK293-CNG Y1 cells, membrane potential fluorescence; NPY at EC95, then isoproterenol | inhibition, % at 3.6 µM | hit rate 1% among 200,000;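 active = inhibition above the campaign mean inhibition of all tested compounds plus 3 SD, cut at about 20% in these data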
Target sequence (P25929 whole entry, looked up): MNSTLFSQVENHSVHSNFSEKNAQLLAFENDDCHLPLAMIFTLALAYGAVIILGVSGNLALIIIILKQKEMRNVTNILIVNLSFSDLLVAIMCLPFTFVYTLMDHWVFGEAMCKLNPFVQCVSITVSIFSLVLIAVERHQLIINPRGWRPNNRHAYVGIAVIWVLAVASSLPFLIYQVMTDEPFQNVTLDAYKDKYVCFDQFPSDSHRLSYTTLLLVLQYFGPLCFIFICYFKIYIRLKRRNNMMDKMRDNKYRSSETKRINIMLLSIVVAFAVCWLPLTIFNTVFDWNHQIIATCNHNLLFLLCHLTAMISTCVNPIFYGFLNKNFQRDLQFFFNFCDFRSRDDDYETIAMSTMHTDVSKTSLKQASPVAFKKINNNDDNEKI
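Test system: HEK293 cells co-expressing NPY Y1 receptor and cyclic-nucleotide gated channel; Also added: NPY (25 nM), isoproterenol (1 µM), Ro 20-1724 (25 µM); Compound dosing: one concentration, 3.6 µM, in 0.4% DMSO; Timing: dye 3 h, compound 60 min room temperature, stimulation 45 min; Technique: Membrane-potential fluorescent dye readout.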
NPY1 pot ag = human NPY-Y1 potentiation or agonism, primary screen; P25929; NPY-Y1 expressing cells, potentiator/agonist activation; activation, % at 3.6 µM; hit rate 0.37% among 220,000; in the data active = activation above about 33%, passing the limit was not always enough;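 note: cells stimulated with NPY at EC10 then isoproterenol at EC100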
EP2 modulator = modulators of human EP2 prostaglandin E2 receptor; EP2-expressing cells, cAMP HTRF FRET, PGE2 co-stimulation; AID 940; P43116; induction, % at 25 µM; hit rate 0.83% among 260,000;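 active = compounds whose cAMP rise, as percent of the full-agonist control response, exceeds 60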;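 note: rat C6 glioma line stably carrying human EP2 under a CMV promoter; the protocol text gives 20 µM as final concentration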
NPY-Y2 confirm = confirmation of human NPY-Y2 receptor potentiators or agonists | shares compounds with NPY2 pot ag | cell-based NPY-Y2 potentiator/agonist assay | activation, % at 3.6 µM | hit rate 20% among 450 | AID 1539; in the data active = activation above about 33%
NPY-Y1 potentiator = potentiates or activates NPY-Y1, counter-screen for NPY-Y2 hits | shares compounds with NPY2 pot ag | Y1 HEK293-CNG cells, membrane potential fluorescence | activation, % at 3.6 µM | hit rate 20% among 450; in the data active = activation above about 45%;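 note: cells stimulated with submaximal NPY then isoproterenol with phosphodiesterase inhibitor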
NPY-Y1 agonist 2 = counter-screen for NPY-Y2 potentiators: agonists of human NPY-Y1; activation, % at 3.6 µM; HEK293 Y1-CNGC, membrane potential fluorescence, agonism; hit rate 37% among 450; AID 1702; shares compounds with NPY2 pot ag;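 active = activation above the mean of DMSO-only control wells plus 3 SD, cut at about 18% in these data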;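 note: cells stimulated with 1 µM isoproterenol plus the PDE inhibitor Ro 20-1724; Y1 agonists lower the membrane potential dye signal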
CNGC inh = blocks CNG channel activity, counter-screen for NPY-Y2 potentiators; shares compounds with NPY2 pot ag; HEK293-CNG parental, isoproterenol cAMP, membrane potential fluorescence; inhibition, % at 3.6 µM; hit rate 32% among 450;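 active = inhibition above the control-well mean plus 3 SD of those wells, cut at about 22% in these data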
NPY-Y2 ag 2 = NPY-Y2 agonism, counter-screen for Y2 potentiators; shares compounds with NPY2 pot ag; HEK293 Y2/CNGC cells, membrane potential fluorescence, agonist mode; activation, % at 3.6 µM; hit rate 56% among 450;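 active = activation above the mean of solvent-only control wells plus 3 SD, cut at about 10% in these data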;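 note: cells stimulated by isoproterenol with no NPY added so direct agonism is tested; agonism lowers probe fluorescence through less cAMP and CNG channel opening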
Large screens that a line does not name were inactive (follow-up assays come after a bar, where shown). This is a sample that favours compounds with a hit; in the whole collection about 2.8% have one here.

COc1cc(OC)c(NC(=O)CCNS(=O)(=O)c2cc(Br)cnc2N)cc1Cl	NPY2 pot ag 48 | NPY-Y2 confirm inactive | NPY-Y1 potentiator inactive | NPY-Y1 agonist 2 inactive | CNGC inh inactive | NPY-Y2 ag 2 inactive
Cc1nn(Cc2ccccc2)c(C)c1NC(=O)CSc1n[nH]c(C)c1[N+](=O)[O-]	none
COC(=O)CN1C(=S)N(c2ccc(Cl)cc2)C(=O)C1CC(=O)Nc1ccc(Cl)cc1 (centres undefined)	NPY2 pot ag 55 (no result: EP2 antag) | NPY-Y2 confirm 49 | NPY-Y1 potentiator 72 | NPY-Y1 agonist 2 67 | CNGC inh 60 | NPY-Y2 ag 2 67
N#Cc1ccccc1NC(=O)CNCC1CCCO1 (centres undefined)	none (no result: NPY Y2 blocker, NPY2 pot ag, NPY-Y1 antag, NPY1 pot ag)
CCOC(=O)CSc1nnc(COc2ccc(Cl)cc2)o1	none (no result: NPY Y2 blocker, NPY2 pot ag, NPY-Y1 antag, NPY1 pot ag)
c1ccc2c(c1)CCN(C1=Nc3cccc4cccc1c34)C2	NPY2 pot ag 33 (no result: NPY Y2 blocker) | NPY-Y2 confirm 64 | NPY-Y1 potentiator 88 | NPY-Y1 agonist 2 62 | CNGC inh 62 | NPY-Y2 ag 2 61
CCC(NC(C)C)C(O)c1ccc(O)c(O)c1 (centres undefined)	NPY2 pot ag 65, EP2 modulator 61 | NPY-Y2 confirm 53 | NPY-Y1 potentiator 51 | NPY-Y1 agonist 2 67 | CNGC inh 53 | NPY-Y2 ag 2 41
O=C(O)C(Cc1c[nH]c2ccccc12)NS(=O)(=O)c1cc(Cl)ccc1Cl (centres undefined)	none (no result: NPY Y2 blocker, NPY2 pot ag, NPY-Y1 antag, NPY1 pot ag)
CC(=O)c1c(C)[nH]c(C(=O)OCCCCN2C(=O)c3ccccc3C2=O)c1C	NPY2 pot ag 39 | NPY-Y2 confirm inactive | NPY-Y1 potentiator inactive | NPY-Y1 agonist 2 inactive | CNGC inh inactive | NPY-Y2 ag 2 22
Cc1ccc(CN2CCN(Cc3c(C)nn(-c4ccc(F)cc4)c3C)CC2CCO)o1 (centres undefined)	none (no result: NPY Y2 blocker)
Fc1ccc(-c2csc3ncnc(Nc4ccc(N5CCOCC5)cc4)c23)cc1	none
CCCCCC(=O)Nc1nc(C)c(-c2csc(Nc3ccc(Cl)cc3)n2)s1	none
CN(C)c1cccc(C(=O)OCC(=O)Nc2ccccc2-c2ccccc2)c1	none
Oc1ccccc1-c1nc(=S)[nH][nH]1	none (no result: NPY Y2 blocker, NPY2 pot ag, NPY-Y1 antag, NPY1 pot ag)
Cc1nn(Cc2ccc(Cl)cc2)c(C)c1NC(=O)CSc1n[nH]c(C)c1[N+](=O)[O-]	NPY2 pot ag 29 | NPY-Y2 confirm inactive | NPY-Y1 potentiator inactive | NPY-Y1 agonist 2 inactive | CNGC inh inactive | NPY-Y2 ag 2 27
COC(=O)CN1C(=S)N(c2ccc(Cl)cc2)C(=O)C1CC(=O)Nc1ccc(F)cc1 (centres undefined)	NPY2 pot ag 30 | NPY-Y2 confirm inactive | NPY-Y1 potentiator 58 | NPY-Y1 agonist 2 43 | CNGC inh 46 | NPY-Y2 ag 2 38
Cc1ccc(S(=O)(=O)N2CCN(CC(=O)N/N=C\c3ccc(Cl)c([N+](=O)[O-])c3)CC2)cc1	NPY2 pot ag 27 | NPY-Y2 confirm inactive | NPY-Y1 potentiator inactive | NPY-Y1 agonist 2 inactive | CNGC inh 25 | NPY-Y2 ag 2 12
CS(=O)(=O)N1CCc2cc(-c3csc(NC(=O)Cc4cccs4)n3)ccc21	NPY2 pot ag 36 | NPY-Y2 confirm inactive | NPY-Y1 potentiator inactive | NPY-Y1 agonist 2 inactive | CNGC inh inactive | NPY-Y2 ag 2 inactive
CCOC(=O)N1CCN(CC(O)COCC2=CCC3CC2C3(C)C)CC1 (centres undefined)	NPY2 pot ag 43 | NPY-Y2 confirm inactive | NPY-Y1 potentiator inactive | NPY-Y1 agonist 2 inactive | CNGC inh inactive | NPY-Y2 ag 2 inactive
O=C(c1ccc(F)cc1F)C1CCN(c2ccc([N+](=O)[O-])cn2)CC1	NPY2 pot ag 46 (no result: NPY Y2 blocker, NPY-Y1 antag) | NPY-Y2 confirm inactive | NPY-Y1 potentiator inactive | NPY-Y1 agonist 2 inactive | CNGC inh inactive | NPY-Y2 ag 2 12
O=C(CC1C(=O)NCCN1C(=O)Nc1ccc(Cl)cc1)Nc1ccc(F)cc1 (centres undefined)	NPY2 pot ag 29 (no result: NPY Y2 blocker) | NPY-Y2 confirm 55 | NPY-Y1 potentiator 75 | NPY-Y1 agonist 2 58 | CNGC inh 57 | NPY-Y2 ag 2 50
Cc1ccccc1OCC(=O)Nc1sc2c(c1C#N)CCCCC2	none (no result: NPY Y2 blocker, NPY2 pot ag, NPY-Y1 antag, NPY1 pot ag)
Cc1cc2cc(C(c3nnnn3C3CCCC3)N3CCN(Cc4cccnc4)CC3)c(=O)[nH]c2cc1C (centres undefined)	none (no result: NPY Y2 blocker, NPY2 pot ag, NPY-Y1 antag, NPY1 pot ag)
CN(C(=O)c1ccccc1F)c1nc2c(s1)CCc1occc1-2	none (no result: EP2 antag, NPY Y2 blocker, NPY2 pot ag, NPY-Y1 antag, NPY1 pot ag)
C/C(Cl)=C\Cn1c(N2CCN(CCO)CC2)nc2c1c(=O)n(C)c(=O)n2C	none (no result: NPY Y2 blocker, NPY2 pot ag, NPY-Y1 antag, NPY1 pot ag)
CCCn1c(CCC(=O)O)nc2cc(S(N)(=O)=O)ccc21	NPY2 pot ag 104 (no result: NPY Y2 blocker, NPY-Y1 antag) | NPY-Y2 confirm inactive | NPY-Y1 potentiator inactive | NPY-Y1 agonist 2 inactive | CNGC inh inactive | NPY-Y2 ag 2 inactive
CC(C)C(O)(C#CCN1CCCC1)c1ccccc1 (centres undefined)	NPY2 pot ag 102 | NPY-Y2 confirm inactive | NPY-Y1 potentiator inactive | NPY-Y1 agonist 2 inactive | CNGC inh inactive | NPY-Y2 ag 2 inactive
CNc1nc(N)c(C(=O)C23CC4CC(CC(C4)C2)C3)s1	NPY2 pot ag 31 (no result: NPY Y2 blocker) | NPY-Y2 confirm inactive | NPY-Y1 potentiator inactive | NPY-Y1 agonist 2 inactive | CNGC inh inactive | NPY-Y2 ag 2 inactive
O=C(CCCOc1ccc(Cl)cc1Cl)N/N=C/c1ccccc1	none
COc1ccc(C)cc1NC(=O)C1CCN(C(=O)c2ccccc2Cl)CC1	none (no result: NPY Y2 blocker, NPY2 pot ag, NPY-Y1 antag, NPY1 pot ag)
Cc1ccc(NC(=O)CCNS(=O)(=O)c2cc(Br)cnc2N)c(Cl)c1	none
O=C1c2cccc3cccc(c23)C(=O)N1CC1CCN(CC(O)COCc2ccc3c(c2)OCO3)CC1 (centres undefined)	NPY2 pot ag 50 | NPY-Y2 confirm 75 | NPY-Y1 potentiator 90 | NPY-Y1 agonist 2 21 | CNGC inh inactive | NPY-Y2 ag 2 65
COc1ccc(NS(=O)(=O)c2cc(NC(=O)CCSc3ccccc3)ccc2OC)cc1	none
COc1ccc(C(C(=O)NC2CCCCC2)N(C(=O)c2ccco2)c2ccccc2F)cc1OC (centres undefined)	none (no result: NPY Y2 blocker, NPY2 pot ag, NPY-Y1 antag, NPY1 pot ag)
